High-throughput results: PubChem, several laboratories
V-ATPase pH – regulators of yeast V-ATPase proton transport. response, % at 10 µM. actives 0.37% (n = 350,000). S. cerevisiae, pHLuorin cytosolic pH fluorescence; in the data active = response mostly above about 7.3%, no sharp cut-off; inactive = mostly below about 5.4%; note: actives read high
XBP1 UPR activ – adaptive UPR (XBP1) activation; CHO-XBP1 luciferase reporter, IRE1-XBP1 UPR activation, luminescence; percent of tunicamycin response, DMSO as zero; activation, % at 20 µM; actives 0.33% (n = 330,000);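 active = versus positive control, 20 µM dose yields 30% or more activation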
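Material: IRE1-XBP1 luciferase reporter CHO line / Quantity: one thousand reporter cells per well / Buffer or medium: F12 with 10% serum / Compound: 20 µM single concentration, DMSO 1% / Times: 6 h treatment, 37 °C / Detection: Steady-Glo luciferase glow luminescence, 10 min after reagent addition / Benchmarks: tunicamycin high, DMSO low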
TbMetRS inhib – blocks T. brucei methionyl-tRNA synthetase activity; AID 624268; actives 0.4% (n = 360,000); purified T. brucei MetRS, ATP depletion, Kinase-Glo luminescence; inhibition, % at 11.9 µM;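 active = inhibition above a per-plate cutoff of the control wells' mean inhibition plus 3 SD, cut at about 5.5% in these data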
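Test system – parasite MetRS enzyme · Reagent – substrates ATP, L-methionine and bulk Escherichia coli tRNA · Doses – 11.9 µM compound single dose, 0.9% DMSO · Times – 15 min enzyme-compound preincubation, 2 h reaction, 10 min detection, 25 °C · Signal – Kinase-Glo luminescence, ATP depletion format · Controls – DMSO-only wells as low control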
CHOP inh – inhibitors of CHOP induction in ER stress response. CHO-K1 CHOP-promoter luciferase, tunicamycin-induced, 15-18 h. inhibition, % at 10 µM. actives 3.8% (n = 220,000);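 active = compounds that reduced the stress-induced luciferase reporter signal by more than about 70% of percent inhibition, limit read from the data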
UPR CHOP act – apoptotic UPR (CHOP) activation; CHO-CHOP luciferase reporter, luminescence; percent of tunicamycin response over DMSO baseline; AID 449763; actives 0.34% (n = 330,000); activation, % at 10 µM;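 active = at 10 µM dose, activation of 40% or more, normalized to positive control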
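Assay system: CHO cells with stable CHOP pathway luciferase reporter; Buffer or medium: F12 plus 10% serum; Times: 16-18 h cell attachment, then 6 h compound exposure, 37 °C; Signal: luciferase luminescence; Read-out basis: percent activation relative to tunicamycin control; Control set: tunicamycin high control, DMSO low control.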
Of the large screens only hits and unclear results are named; the others gave an inactive call. Many of the other results were omitted from the sample, so hits are more common in it than they were.

Cc1ccc(O)c(C2=Nc3ccccc3N=C(c3ccco3)C2)c1	CHOP inh 87
CCN1/C(=C/c2sc(-c3ccccc3C)c[n+]2C)Sc2ccccc21	CHOP inh 80.5 (no result: XBP1 UPR activ, UPR CHOP act)
CCCCCOc1ccc(/C=c2\sc3nc(=O)c(-c4ccccc4)nn3c2=O)cc1OC	none
CSc1ccc(C(=O)C2CCCN(S(=O)(=O)c3c(C)noc3C)C2)cc1 (stereo not drawn)	none
O=C(CCCCn1c(=O)c2ccccc2n(Cc2ccccc2F)c1=O)NC1CCN(Cc2ccccc2)CC1	CHOP inh 79
COc1cc(C(=O)N[C@H](C(=O)NC(C)C23CC4CC(CC(C4)C2)C3)C(C)C)cc(OC)c1OC (stereo partly drawn)	CHOP inh 74.8
COc1ccc(C(=O)CC(=O)c2ccccc2O)cc1	none (no result: CHOP inh)
O=C(O)Cc1ccc(N2N=C(c3ccccc3)CC2=O)cc1	none (no result: V-ATPase pH, XBP1 UPR activ, CHOP inh, UPR CHOP act)
COc1ccc(C(=O)N2CCC(C)(C(=O)NS(=O)(=O)C3CC3)C2)c(OC)c1 (stereo not drawn)	none (no result: V-ATPase pH, XBP1 UPR activ, CHOP inh, UPR CHOP act)
CC[C@@H](C)[C@H]1O[C@]2(CC[C@@H]1C)C[C@@H]1C[C@@H](C/C=C(\C)[C@@H](O[C@H]3C[C@H](OC)[C@@H](O[C@H]4C[C@H](OC)[C@@H](O)[C@H](C)O4)[C@H](C)O3)[C@@H](C)/C=C/C=C3\CO[C@@H]4[C@H](O)C(C)=C[C@@H](C(=O)O1)[C@]34O)O2	none (no result: V-ATPase pH, XBP1 UPR activ, TbMetRS inhib, UPR CHOP act)
Cc1c(-c2cccc(Cl)c2)nc2ccccc2c1C(=O)OCC(=O)Nc1ccc2c(c1)OCO2	CHOP inh 78
O=C1N(c2ccccc2)C[C@@H]2C[C@@H](c3cc4ccccc4o3)N3CCC[C@@]123	CHOP inh 103
CC(C)N1CCc2c(sc(NC(=O)c3cc4cc([N+](=O)[O-])ccc4s3)c2C(N)=O)C1	CHOP inh 78
Cc1ccc(S(=O)(=O)N/N=C/c2ccc(OS(=O)(=O)c3ccc(C)c([N+](=O)[O-])c3)cc2)cc1	CHOP inh 80
COc1ccc(C(=O)/C=C/C(=O)N(Cc2ccc3c(c2)OCO3)C(C(=O)NC2CCCCC2)c2ccncc2)c(O)c1 (stereo not drawn)	none
CCc1cc2c(COC(=O)c3cccc(S(C)(=O)=O)c3)cc(=O)oc2cc1O	none (no result: CHOP inh)
CCn1c(O)c(C=Nc2ccccc2)sc1=S	none (no result: V-ATPase pH, TbMetRS inhib)
CNc1cc(C(=O)Nc2cccc(OCc3ccccc3)c2)ncn1	none (no result: V-ATPase pH, XBP1 UPR activ, CHOP inh, UPR CHOP act)
O=c1[nH]c(=S)[nH]c2c1CN(Cc1ccc(F)cc1)CC2	none (no result: CHOP inh)
ClN=C1C=CC=CC1=NCl	none (no result: V-ATPase pH, XBP1 UPR activ, CHOP inh, UPR CHOP act)
O=C(O)CCCN1C(=O)/C(=C/c2cn(-c3ccccc3)nc2-c2cccs2)SC1=S	CHOP inh 85 (no result: XBP1 UPR activ, UPR CHOP act)
CCCN(CCC)Cc1c(C(=O)OCC)nnn1-c1nonc1N	CHOP inh 86.1
CC(OC(=O)CCCOc1ccccc1)C(=O)NC(N)=O (stereo not drawn)	none
CN(C)/C=C(/C#N)C(=O)c1cccc(Oc2ccc(C(C)(C)C)cc2)c1	CHOP inh 93
CCOC(=O)n1c2ccccc2c(=O)n1CCO	none (no result: V-ATPase pH, XBP1 UPR activ, CHOP inh, UPR CHOP act)
Cc1oc(-c2cccc3ccccc23)nc1CN1CCN(c2ncnc3ccccc23)CC1	CHOP inh 82
C=CCn1c(SCC(=O)c2[nH]c(C)c(C(=O)OCC)c2C)nc2scc(-c3ccccc3)c2c1=O	CHOP inh 88
CCOc1ccc(NC(=O)C(CC)NC(=O)c2ccccc2CO)cc1 (stereo not drawn)	CHOP inh 76
O=S(=O)(c1ccc(Br)cc1)N1CCN(c2ccc3nnc(-c4ccccc4)n3n2)CC1	CHOP inh 80
Cc1cnc(NC(=O)CCCSc2nc3ccccc3s2)s1	CHOP inh 77
O=C(CSCc1ccc(Cl)cc1)Nc1ccccc1O	none
CC1CC(C)CN(C(=O)c2ccc3c(=O)n(Cc4ccc5c(c4)OCO5)c(=S)[nH]c3c2)C1 (stereo not drawn)	CHOP inh 95.2
CCOC(=O)/C=c1\s/c(=C\c2ccc(-c3ccccc3)cc2)c(=O)n1CC(=O)NCc1ccc2c(c1)OCO2	none
Fc1ccc(NC(=S)Nc2cc(-c3ccccc3)[nH]n2)cc1Cl	CHOP inh 70
Cc1cc(C)c(OCCCCNCc2ccccc2)c(Cl)c1	CHOP inh 75
O=C(c1cc(-c2ccc(Cl)cc2)n(-c2ccc(Cl)cc2)n1)N1CCOCC1	CHOP inh 73
COC(=O)c1oc(-c2ccc(Cl)cc2)nc1C	none
O=C(CSc1nnc2c(n1)[nH]c1ccccc12)Nc1ccc(S(=O)(=O)Nc2ncccn2)cc1	none (no result: XBP1 UPR activ, UPR CHOP act)
c1ccc(-c2cc(N3CCOCC3)nc(-c3ccccc3)n2)cc1	CHOP inh 89.4
Cc1cc(NC(=O)Cn2nc(-c3ccccc3F)ccc2=O)ccc1-n1cnnn1	CHOP inh 72
